Results reported in ChEMBL document CHEMBL1629488, “Synthesis and biological evaluation of 2-(3',4',5'-trimethoxybenzoyl)-3-aryl/arylaminobenzo[b]thiophene derivatives as a novel class of antiproliferative agents” (Eur J Med Chem, 2010).

How the values were obtained:
A549 = test: Antiproliferative activity against human A549 cells after 72 hrs by MTT assay; type: functional, cell-based; conditions: A549, 72 h
Outline: (§1)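 A549 and HeLa cells grown in DMEM with 10% FBS and penicillin/streptomycin. Plated at 8 × 10^3 cells/well and held 18 h at 37 °C in 5% CO2. Medium replaced with compound in complete medium at varied concentrations for 72 h at 37 °C, then MTT read.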

Jurkat = test: Antiproliferative activity against human Jurkat cells after 72 hrs by MTT assay; type: functional, cell-based
HL-60 = test: Antiproliferative activity against human HL60 cells after 72 hrs by MTT assay; type: functional, cell-based; conditions: HL-60, 72 h
K562 = test: Antiproliferative activity against human K562 cells after 72 hrs by MTT assay; type: functional, cell-based; conditions: K562, 72 h
HeLa = test: Antiproliferative activity against human HeLa cells assessed as cell viability after 72 hrs by MTT assay; type: functional, cell-based; outline: as §1
[1] = Inhibition of tubulin polymerization after 20 mins by turbidimetry
[2] = Inhibition of tubulin polymerization after 20 mins by turbidimetry
Outline: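 Tubulin (10 µM) in glutamate buffer was preincubated with varied compound concentrations at 30 °C, then cooled to 0 °C. GTP was added and the mixture warmed to 30 °C in cuvettes while turbidity was recorded.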

SMILES	IC50 (A549)	IC50 (Jurkat)	IC50 (HL-60)	IC50 (K562)	IC50 (HeLa)	IC50 [1]	inhibition [2]
COc1ccc(OC)c(-c2c(C(=O)c3cc(OC)c(OC)c(OC)c3)sc3ccccc23)c1	> 10 µM	> 10 µM	> 10 µM	> 10 µM	–	–	–
COc1ccccc1-c1c(C(=O)c2cc(OC)c(OC)c(OC)c2)sc2ccccc12	> 10 µM	2.9 µM	2.9 µM	3.4 µM	5 µM	–	–
COc1ccc(Nc2c(C(=O)c3cc(OC)c(OC)c(OC)c3)sc3ccccc23)cc1	9.3 µM	3.5 µM	3.7 µM	2.9 µM	7.7 µM	–	–
COc1ccc(-c2c(C(=O)c3cc(OC)c(OC)c(OC)c3)sc3ccccc23)c(OC)c1	5.8 µM	4 µM	4.6 µM	4.1 µM	3.9 µM	–	–
COc1cc(C(=O)c2sc3ccccc3c2-c2ccc(C)cc2)cc(OC)c1OC	7.8 µM	3.3 µM	1.4 µM	3.5 µM	3.7 µM	–	–
COc1cc(C(=O)c2sc3cc(C)ccc3c2Nc2ccc(C)cc2)cc(OC)c1OC	1.9 µM	2.5 µM	1.9 µM	1.4 µM	0.98 µM	15 µM	–
COc1cc(C(=O)c2sc3ccccc3c2-c2ccc(F)cc2)cc(OC)c1OC	3.2 µM	2.3 µM	3.2 µM	2.1 µM	3 µM	–	–
CCOc1ccc(-c2c(C(=O)c3cc(OC)c(OC)c(OC)c3)sc3ccccc23)cc1	3.1 µM	4.1 µM	3.5 µM	3.1 µM	3 µM	–	–
COc1cc(C(=O)c2sc3ccccc3c2-c2ccc(SC)cc2)cc(OC)c1OC	5.4 µM	1.9 µM	1.3 µM	1.8 µM	3.5 µM	–	–
COc1cc(C(=O)c2sc3ccccc3c2Nc2ccc(Cl)cc2)cc(OC)c1OC	3.1 µM	1.9 µM	5.4 µM	1.1 µM	3.7 µM	–	–
COc1ccc(-c2c(C(=O)c3cc(OC)c(OC)c(OC)c3)sc3ccccc23)cc1	4.4 µM	1.6 µM	1.6 µM	1.7 µM	4.2 µM	–	–
COc1cc(C(=O)c2sc3ccccc3c2-c2ccccc2)cc(OC)c1OC	5 µM	1.5 µM	1.7 µM	2.1 µM	1.9 µM	–	–
COc1cc(C(=O)c2sc3ccccc3c2-c2ccc(Cl)cc2)cc(OC)c1OC	7.5 µM	3.7 µM	3.3 µM	4.2 µM	5.2 µM	–	–
COc1cc(C(=O)c2sc3ccccc3c2Nc2ccc(C)cc2)cc(OC)c1OC	2.6 µM	1.7 µM	4.6 µM	1.6 µM	3.5 µM	–	–
COc1ccc(-c2c(C(=O)c3cc(OC)c(OC)c(OC)c3)sc3ccccc23)cc1C	> 10 µM	> 10 µM	> 10 µM	> 10 µM	> 10 µM	–	–
CCOc1ccc(Nc2c(C(=O)c3cc(OC)c(OC)c(OC)c3)sc3cc(C)ccc23)cc1	5.8 µM	5 µM	4 µM	4.3 µM	4.3 µM	–	50%
COc1cc(C(=O)c2sc3ccccc3c2Nc2ccccc2)cc(OC)c1OC	3 µM	1.6 µM	5.2 µM	2.3 µM	2.7 µM	–	–
